Source: ChEMBL document CHEMBL1122517, “2-Phenylindoles. Relationship between structure, estrogen receptor affinity, and mammary tumor inhibiting activity in the rat” (1984)
Each block holds one compound with its values, some of them ahead of it.

Tests used:
[1] = target: Estrogen receptor (Bos taurus) (UniProt Q9XSB5+P49884); assay: Relative binding affinity for the calf uterine estrogen receptor measured as the ratio of molar concentration of 17-beta-estradiol (E2) and inhibitor required to decrease the amount of bound [3H]E2 by 50%; assay type: protein assay
Procedure, shortened: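 Competitive binding in calf uterine cytosol with 5×10^-9 M [3H]estradiol, 18 h at 4 °C, Tris/EDTA buffer (0.01 M, pH 7.5). Unbound ligand was removed with dextran-coated charcoal (90 min, 4 °C) and supernatant radioactivity counted. Six competitor concentrations gave 10–90% bound. From semilog plots, RBA = ratio of molar concentrations of estradiol to compound giving 50% decrease in binding, ×100.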

[2] = target: T1, Estrogen receptor (Mus musculus) (UniProt O08537+P19785); assay: Anti-uterotrophic activity in mice as uterus dry weight (mg)/body weight (g) *100 at 25 ug dose; assay type: functional, tissue-based
T1 sequence (O08537 whole entry, looked up): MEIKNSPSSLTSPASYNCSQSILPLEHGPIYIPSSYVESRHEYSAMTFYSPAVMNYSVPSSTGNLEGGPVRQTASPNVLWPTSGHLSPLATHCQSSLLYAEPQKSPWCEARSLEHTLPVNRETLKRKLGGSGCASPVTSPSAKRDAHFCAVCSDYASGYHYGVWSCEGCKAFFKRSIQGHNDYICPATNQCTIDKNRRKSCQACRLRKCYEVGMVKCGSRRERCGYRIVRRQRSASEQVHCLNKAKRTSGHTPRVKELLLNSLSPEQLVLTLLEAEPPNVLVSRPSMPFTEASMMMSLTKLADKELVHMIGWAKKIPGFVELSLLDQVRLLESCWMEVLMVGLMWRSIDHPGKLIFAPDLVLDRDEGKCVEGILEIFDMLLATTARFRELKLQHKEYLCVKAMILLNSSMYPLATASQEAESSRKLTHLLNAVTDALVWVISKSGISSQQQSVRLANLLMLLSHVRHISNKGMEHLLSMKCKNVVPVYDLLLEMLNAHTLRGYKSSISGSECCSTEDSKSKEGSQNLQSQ
T1 sequence (P19785 whole entry, looked up): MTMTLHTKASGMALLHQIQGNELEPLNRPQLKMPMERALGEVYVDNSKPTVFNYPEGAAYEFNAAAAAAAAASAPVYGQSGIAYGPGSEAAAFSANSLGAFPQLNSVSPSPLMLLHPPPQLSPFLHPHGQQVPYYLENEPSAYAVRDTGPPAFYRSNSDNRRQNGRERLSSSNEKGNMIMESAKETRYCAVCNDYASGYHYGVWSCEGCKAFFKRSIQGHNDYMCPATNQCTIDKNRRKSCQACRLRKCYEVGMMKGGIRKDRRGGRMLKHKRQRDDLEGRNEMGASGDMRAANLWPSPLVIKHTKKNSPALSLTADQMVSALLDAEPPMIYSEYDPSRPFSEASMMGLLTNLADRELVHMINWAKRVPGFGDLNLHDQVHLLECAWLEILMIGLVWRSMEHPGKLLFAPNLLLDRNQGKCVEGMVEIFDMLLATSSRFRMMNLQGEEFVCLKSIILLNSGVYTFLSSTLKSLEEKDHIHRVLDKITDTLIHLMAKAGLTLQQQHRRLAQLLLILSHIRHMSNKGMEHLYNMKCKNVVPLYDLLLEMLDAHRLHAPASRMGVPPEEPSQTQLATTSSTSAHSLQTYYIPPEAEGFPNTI
Procedure, shortened: (§1)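 Immature female NMRI mice, 19 days old, groups of 10, given sc injections on 3 consecutive days. Each injection held 0.4 μg estrone plus the indole dose per animal, in olive oil (50 μL). Killed 24 h after the last injection. Uteri were fixed in Bouin solution, washed, and dried 24 h at 100 °C. Read-out was uterine dry weight (mg)/body weight (g) × 100, mean ± SD.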

[3] = target: T1, Estrogen receptor (Mus musculus); assay: Percentage inhibition of uterotrophic activity at 25 ug dose; assay type: functional
Procedure, shortened: (§2)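 Antiuterotrophic test in immature 19-day-old female NMRI mice (n=10), dosed sc on 3 consecutive days with 0.4 µg estrone per animal per day plus compound in olive oil. Uterine dry weight/body weight ×100 was read 24 h after the last dose. Inhibition % = 100 − [(E_S,T − E_V)/(E_S − E_V)]×100.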

[4] = target: T1, Estrogen receptor (Mus musculus); assay: Percentage inhibition of uterotrophic activity at 5 ug dose; assay type: functional; procedure, shortened: as §2
[5] = target: T1, Estrogen receptor (Mus musculus); assay: Percentage inhibition of uterotrophic activity at 125 ug dose; assay type: functional; procedure, shortened: as §2
[6] = target: T1, Estrogen receptor (Mus musculus); assay: Uterotrophic activity in mice as uterus dry weight (mg)/body weight (g) *100 at 5 ug dose; assay type: functional, tissue-based
Procedure, shortened: (§3)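 Immature 19-day-old female NMRI mice, groups of 10. Compound dose per animal in olive oil (50 µL) sc on 3 consecutive days. Mice were killed 24 h after the last injection. Uteri were Bouin-fixed 20 h, cleaned, washed with alcoholic LiCl, and dried at 100 °C for 24 h. Effect = uterine dry weight (mg)/body weight (g) ×100; mean ± SD.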

[7] = target: T1, Estrogen receptor (Mus musculus); assay: Uterotrophic activity in mice as uterus dry weight (mg)/body weight (g) *100 at 25 ug dose; assay type: functional, tissue-based; procedure, shortened: as §3
[8] = target: T1, Estrogen receptor (Mus musculus); assay: Uterotrophic activity in mice as uterus dry weight (mg)/body weight (g) *100 at 0.2 ug dose; assay type: functional, tissue-based; procedure, shortened: as §3
[9] = target: T1, Estrogen receptor (Mus musculus); assay: Anti-uterotrophic activity in mice as uterus dry weight (mg)/body weight (g) *100 at 125 ug dose; assay type: functional, tissue-based; procedure, shortened: as §1
[10] = target: T1, Estrogen receptor (Mus musculus); assay: Percentage inhibition of uterotrophic activity at 1 ug dose; assay type: functional; procedure, shortened: as §2
[11] = target: T1, Estrogen receptor (Mus musculus); assay: Anti-uterotrophic activity in mice as uterus dry weight (mg)/body weight (g) *100 at 5 ug dose; assay type: functional, tissue-based; procedure, shortened: as §1
[12] = target: T1, Estrogen receptor (Mus musculus); assay: Uterotrophic activity in mice as uterus dry weight (mg)/body weight (g) *100 at 1 ug dose; assay type: functional, tissue-based; procedure, shortened: as §3
[13] = target: T1, Estrogen receptor (Mus musculus); assay: Anti-uterotrophic activity in mice as uterus dry weight (mg)/body weight (g) *100 at 1 ug dose; assay type: functional, tissue-based; procedure, shortened: as §1
Rattus norvegicus [14] = species: Rattus norvegicus; assay: (§4) Change in DMBA-induced mammary carcinoma tumor area in rats at 1.8 mg dose; assay type: functional
Procedure, shortened: (§5)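 Female Sprague-Dawley rats got one 20 mg DMBA dose by gavage at 50 days old and were palpated twice weekly from day 30. Rats were randomized once tumor area exceeded 140 mm². Dose (per kg) was given sc in olive oil, once daily Monday to Thursday and doubled on Friday. Tumor area was taken from caliper measurements of two perpendicular axes, twice weekly. Change per animal is given as median % and range.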

Rattus norvegicus [15] = species: Rattus norvegicus; assay: Percent unchanged DMBA-induced mammary carcinoma tumors in rats at 1.8 mg dose; assay type: functional
Procedure, shortened: (§6)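 Female Sprague-Dawley rats, 50 days old, given a single 20 mg DMBA dose in 1 mL olive oil by gavage. Rats were palpated twice weekly from day 30, and those without tumors by day 70 were discarded. Rats were randomized once tumor area exceeded 140 mm². Drug dose was per kg in olive oil (1 mL/kg) sc, single dose Mon–Thu and double dose Fri. Tumor area (caliper, two perpendicular axes) and body weight were measured twice weekly.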

Rattus norvegicus [16] = species: Rattus norvegicus; assay: Change in body weight of DMBA-induced mammary carcinoma tumor bearing rats at 1.8 mg dose; assay type: functional
Procedure, shortened: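 DMBA-induced tumor-bearing Sprague-Dawley rats (20 mg DMBA by gavage at 50 days old), randomized when tumor area exceeded 140 mm². Dose per kg was given sc in olive oil, single dose daily Monday to Thursday, double dose Friday. Body weight was measured twice weekly. Read-out was % change in body weight.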

Rattus norvegicus [17] = species: Rattus norvegicus; assay: as §4; assay type: functional; procedure, shortened: as §5; remark: listed apart in the source
Rattus norvegicus [18] = species: Rattus norvegicus; assay: Change in DMBA-induced mammary carcinoma tumor area in rats at 1.8 mg dose; 47-510; assay type: functional; procedure, shortened: as §5
Rattus norvegicus [19] = species: Rattus norvegicus; assay: Percent progressive DMBA-induced mammary carcinoma tumors in rats at 1.8 mg dose; assay type: functional; procedure, shortened: as §6
Rattus norvegicus [20] = species: Rattus norvegicus; assay: Formation of new DMBA-induced mammary carcinoma tumors in rats at 1.8 mg dose; assay type: functional
Procedure, shortened: (§7)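 DMBA-induced tumors in Sprague-Dawley rats, entered when tumor area exceeded 140 mm². Dose per kg was given sc in olive oil, daily Monday to Thursday with a double dose Friday. Tumors were measured by calipers twice weekly. Tumor number was counted at the start of the test. Complete remission meant the tumor was no longer palpable. Partial remission meant reduction to ≤50% of initial size. New tumor appearance was recorded.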

Rattus norvegicus [21] = species: Rattus norvegicus; assay: Number of DMBA-induced mammary carcinoma tumors in rats at 1.8 mg dose; assay type: functional; procedure, shortened: as §7
Rattus norvegicus [22] = species: Rattus norvegicus; assay: Partial remission (%) of DMBA-induced mammary carcinoma tumors in rats at 1.8 mg dose; assay type: functional; procedure, shortened: as §7

Structure (SMILES): CC(=O)Oc1ccc(-c2c(C)c3ccc(OC(C)=O)cc3n2C)cc1
Anti-uterotrophic effect [2]: 34.3
inhibition [3]: 23%
inhibition [4]: 7%
inhibition [5]: 33%
Uterotrophic effect [6]: 21.4
Uterotrophic effect [7]: 24.2
Uterotrophic effect [8]: 18.2
Anti-uterotrophic effect [9]: 31.7
inhibition [10]: 31%
Anti-uterotrophic effect [11]: 38.2
Uterotrophic effect [12]: 18.6
Anti-uterotrophic effect [13]: 32.3

Structure (SMILES): Cc1c(-c2cccc(O)c2)n(C)c2cc(O)ccc12
RBA [1]: 0.55

Structure (SMILES): CCn1c(-c2cccc(O)c2)c(C)c2ccc(O)cc21
RBA [1]: 3

Structure (SMILES): Cc1c(-c2cccc(O)c2)n(C)c2ccc(O)cc12
RBA [1]: 0.6

Structure (SMILES): CCCn1c(-c2ccc(OC(C)=O)cc2)c(C)c2cc(OC(C)=O)ccc21
Anti-uterotrophic effect [2]: 29.8
Change of tumor area (Rattus norvegicus [14]): 198%
Static tumors (Rattus norvegicus [15]): 30%
inhibition [3]: 66%
inhibition [4]: 37%
inhibition [5]: 67%
Change of body weight (Rattus norvegicus [16]): 2%
Uterotrophic effect [6]: 23
Uterotrophic effect [7]: 28.5
Change of tumor area (Rattus norvegicus [17]): 198%
Uterotrophic effect [8]: 16.7
Change of tumor area (Rattus norvegicus [18]): 47%
Progressed tumors (Rattus norvegicus [19]): 55%
Anti-uterotrophic effect [9]: 29.3
inhibition [10]: 24%
Anti-uterotrophic effect [11]: 40.3
Uterotrophic effect [12]: 21.7
New tumors (Rattus norvegicus [20]): 27
No. of tumors (Rattus norvegicus [21]): 34
Partial remission (Rattus norvegicus [22]): 8%
Anti-uterotrophic effect [13]: 45.2

Structure (SMILES): Oc1ccc(-c2cc3ccc(O)cc3[nH]2)cc1
RBA [1]: 0.01

Second part, the compound after the results:

RBA [1]: 1.7
Structure (SMILES): CCCc1c(-c2ccc(O)cc2)n(CCC)c2ccc(O)cc12

RBA [1]: 0.06
Structure (SMILES): Cc1c(-c2ccc(O)cc2)[nH]c2cc(O)ccc12

RBA [1]: 13
Structure (SMILES): Cc1c(-c2ccc(O)cc2)n(C(C)C)c2cc(O)ccc12

RBA [1]: 4.3
Structure (SMILES): CCCCn1c(-c2ccc(O)cc2)cc2ccc(O)cc21

RBA [1]: 21
Structure (SMILES): CCc1c(-c2ccc(O)cc2)n(CC)c2cc(O)ccc12
